5 compounds from ChEMBL document CHEMBL1132376, “Synthesis, structure-activity relationships, and RARgamma-ligand interactions of nitrogen heteroarotinoids” (J Med Chem, 1999) can be followed below.

For one test, the system named is SK-OV-3. In words: Percent of growth inhibition of Cell line SKOV-3(Ovarian) by the compound. The test is classed as functional, Homo sapiens. In outline: (§1)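 Carcinoma cell lines were seeded at 2000–4000 cells/well and dosed the next day at 10 µM against a DMSO control. After 72 h cells were TCA-fixed, SRB-stained and the dye solubilized in Tris-HCl, then OD was read. Triplicates were averaged, and % inhibition = (1 − treated/control OD) × 100.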

Another test deals with Caov-3 cell line. In words: Percent of growth inhibition of Cell line Caov-3(Ovarian) by the compound. The format is functional, Homo sapiens. In outline:
as §1

The next test has as its system SW 954. In words: Percent of growth inhibition of Cell line SW954 (Vulvar) by the compound. The test is classed as functional, Homo sapiens. In outline:
as §1

Another test has as its system SW 962. The test can be described thus: Percent of growth inhibition of Cell line SW962 (Vulvar) by the compound. The test is classed as functional, Homo sapiens. In outline:
as §1

The target in test [1] is T1, Retinoic acid receptor RXR-gamma (Mus musculus) (UniProt P28705).
T1 sequence (whole entry): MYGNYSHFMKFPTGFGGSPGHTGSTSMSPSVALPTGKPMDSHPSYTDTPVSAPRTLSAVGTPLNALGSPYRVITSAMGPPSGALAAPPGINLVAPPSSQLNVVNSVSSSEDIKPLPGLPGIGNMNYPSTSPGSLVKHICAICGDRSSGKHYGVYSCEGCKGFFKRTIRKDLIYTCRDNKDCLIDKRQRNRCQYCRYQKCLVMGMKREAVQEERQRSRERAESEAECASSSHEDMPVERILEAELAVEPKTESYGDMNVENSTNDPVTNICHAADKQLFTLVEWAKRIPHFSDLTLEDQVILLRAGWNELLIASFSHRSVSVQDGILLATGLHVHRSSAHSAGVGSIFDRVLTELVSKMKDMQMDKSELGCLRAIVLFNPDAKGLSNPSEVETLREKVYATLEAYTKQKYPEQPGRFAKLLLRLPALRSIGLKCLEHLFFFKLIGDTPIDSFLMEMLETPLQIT
The test can be described thus: Percent transcriptional activation relative to 9-cis RA in CV-1 cells expressing Retinoid X receptor RXR gamma. The test is classed as functional, cell-based. In short, it runs like this: (§2)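 CV-1 cells were transiently cotransfected with a human RARα/β/γ or mouse RXRα/β/γ expression vector (100 ng), βRARE-tk-CAT reporter (500 ng) and β-gal control (100 ng). Retinoids (10^-10–10^-5 M, 0.1% DMSO) were added 16–18 h later for 24 h, and CAT and β-gal were read by ELISA. Efficacy = maximal activity ÷ 9-cis-RA maximal activity. Triplicates were run in at least two experiments.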

The subject of test [2] is CC-1. In words: Percent inhibition of CC-1 cervical cell proliferation. The test is classed as functional, Homo sapiens. In outline: as §1
A short description of test [3]: Percent transcriptional activation relative to 9-cis RA in CV-1 cells expressing Retinoic acid receptor RAR gamma. The test is classed as functional, Homo sapiens. In short, it runs like this: as §2
Test [4] concerns the target T2, Retinoic acid receptor alpha (Homo sapiens) (UniProt P10276).
T2 sequence (whole entry): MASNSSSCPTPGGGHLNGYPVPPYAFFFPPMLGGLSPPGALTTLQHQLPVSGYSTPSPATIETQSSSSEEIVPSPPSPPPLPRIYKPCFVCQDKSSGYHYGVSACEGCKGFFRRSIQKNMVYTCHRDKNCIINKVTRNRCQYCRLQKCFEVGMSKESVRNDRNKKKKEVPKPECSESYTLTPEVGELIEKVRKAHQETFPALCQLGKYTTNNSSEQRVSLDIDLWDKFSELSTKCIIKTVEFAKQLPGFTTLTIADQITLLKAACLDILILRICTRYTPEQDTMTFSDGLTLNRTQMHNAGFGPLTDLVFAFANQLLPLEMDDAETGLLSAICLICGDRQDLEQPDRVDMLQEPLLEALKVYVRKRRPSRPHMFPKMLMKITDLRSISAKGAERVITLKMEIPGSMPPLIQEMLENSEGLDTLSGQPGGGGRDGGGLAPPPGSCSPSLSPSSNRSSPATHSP
The test can be described thus: Percent transcriptional activation relative to 9-cis RA in CV-1 cells expressing Retinoic acid receptor RAR alpha. The test is classed as functional, cell-based. In short, it runs like this: as §2

Test [5] can be described thus: Transcriptional activation in CV-1 cells expressing Retinoid X receptor RXR alpha. The test is classed as functional, cell-based. In outline: (§3)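 CV-1 cells were cotransfected with a human RAR or mouse RXR subtype vector, βRARE-tk-CAT reporter and β-gal internal control. Retinoids were applied at 10^-10–10^-5 M (0.1% DMSO) for 24 h, then CAT/β-gal was measured by ELISA. Potency is the concentration giving half of the agent's own maximal activity. Triplicates were run in at least two experiments.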

Another test concerns SCC-38. The test can be described thus: Percent of growth inhibition of Cell line SCC-38(Head and Neck) by the compound. The test is classed as functional, Homo sapiens. In short, it runs like this: as §1
In test [6] the target is T3, Retinoic acid receptor beta (Homo sapiens, UniProt P10826).
T3 sequence (P10826 whole entry): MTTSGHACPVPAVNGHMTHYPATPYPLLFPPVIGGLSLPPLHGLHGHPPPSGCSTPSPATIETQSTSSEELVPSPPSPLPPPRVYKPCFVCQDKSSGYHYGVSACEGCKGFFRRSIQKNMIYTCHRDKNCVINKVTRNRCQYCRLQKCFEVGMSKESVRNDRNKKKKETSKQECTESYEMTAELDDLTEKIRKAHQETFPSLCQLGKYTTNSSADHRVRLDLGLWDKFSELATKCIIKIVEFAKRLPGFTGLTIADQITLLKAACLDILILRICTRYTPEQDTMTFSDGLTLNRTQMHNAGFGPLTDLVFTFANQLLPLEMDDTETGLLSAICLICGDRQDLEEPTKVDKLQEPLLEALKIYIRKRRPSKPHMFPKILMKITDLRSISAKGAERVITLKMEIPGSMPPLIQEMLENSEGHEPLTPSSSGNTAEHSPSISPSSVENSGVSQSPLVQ
The test can be described thus: Transcriptional activation in CV-1 cells expressing Retinoic acid receptor RAR beta. The test is classed as functional, cell-based. In short, it runs like this: as §3

The test system of a further test is SiHa. The test can be described thus: Percent of growth inhibition of Cell line SiHa (Cervix) by the compound. The test is classed as functional, Homo sapiens. In short, it runs like this:
as §1

In test [7] the target is T4, Retinoic acid receptor RXR-beta (Mus musculus, UniProt P28704).
T4 sequence (P28704 whole entry): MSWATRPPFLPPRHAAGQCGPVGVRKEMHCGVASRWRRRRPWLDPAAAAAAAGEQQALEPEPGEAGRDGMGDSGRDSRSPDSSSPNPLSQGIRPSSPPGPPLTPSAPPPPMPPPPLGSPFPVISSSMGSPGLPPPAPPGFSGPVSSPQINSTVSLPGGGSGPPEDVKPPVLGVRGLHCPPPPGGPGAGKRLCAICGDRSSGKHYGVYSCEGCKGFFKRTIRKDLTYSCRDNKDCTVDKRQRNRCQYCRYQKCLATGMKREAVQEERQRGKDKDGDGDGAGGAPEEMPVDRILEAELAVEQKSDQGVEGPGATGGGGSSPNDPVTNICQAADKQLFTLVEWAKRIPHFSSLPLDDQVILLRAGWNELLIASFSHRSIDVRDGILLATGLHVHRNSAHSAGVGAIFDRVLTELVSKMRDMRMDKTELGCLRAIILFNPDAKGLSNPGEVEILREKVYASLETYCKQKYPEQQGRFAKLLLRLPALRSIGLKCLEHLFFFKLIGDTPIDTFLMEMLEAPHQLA
The test can be described thus: Transcriptional activation in CV-1 cells expressing Retinoid X receptor RXR beta. The format is functional, cell-based. In short, it runs like this:
as §3

Test [8] concerns the target T5, Retinoic acid receptor alpha (Homo sapiens, UniProt P10276).
T5 sequence (P10276 whole entry): T2 sequence (whole entry)
The test can be described thus: Transcriptional activation in CV-1 cells expressing human Retinoic acid receptor alpha. The test is classed as functional, cell-based. In short, it runs like this:
as §3

The test system of a further test is SCC-2. The test can be described thus: Percent of growth inhibition of Cell line SCC-2(Head and Neck) by the compound. The test is classed as functional, Homo sapiens. In short, it runs like this:
as §1

For test [9], the target named is T6, Retinoic acid receptor beta (Homo sapiens) (UniProt P10826).
T6 sequence (whole entry): T3 sequence (P10826 whole entry)
In words: Percent transcriptional activation relative to 9-cis RA in CV-1 cells expressing Retinoic acid receptor RAR beta. The test is classed as functional, cell-based. In short, it runs like this: as §2

Test [10] deals with T7, Retinoic acid receptor RXR-beta (Mus musculus) (UniProt P28704).
T7 sequence (whole entry): T4 sequence (P28704 whole entry)
In words: Percent transcriptional activation relative to 9-cis RA in CV-1 cells expressing Retinoid X receptor RXR beta. The format is functional, cell-based. In outline:
as §2

Test [11] concerns the target T8, Retinoic acid receptor RXR-gamma (Mus musculus, UniProt P28705).
T8 sequence (P28705 whole entry): T1 sequence (whole entry)
The test can be described thus: Transcriptional activation in CV-1 cells expressing Retinoid X receptor RXR gamma. The format is functional, cell-based. In outline: as §3

Test [12] can be described thus: The compound was evaluated for Tissue Transglutaminase induction. In short, it runs like this:
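HEL cells ((1–2) × 10^5/mL) were exposed to 10 µM retinoid for 48 h, washed in PBS and sonicated in Tris/NaCl/EDTA/PMSF buffer (pH 7.4). TGase was measured as Ca2+-dependent [14C]putrescine incorporation into N,N-dimethylcasein, counting acid-insoluble radioactivity, with Lowry protein. Efficacy is expressed relative to maximal t-RA activity.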

Test [13] in a line: Percent transcriptional activation relative to 9-cis RA in CV-1 cells expressing Retinoid X receptor RXR alpha. The test is classed as functional, Mus musculus. In outline: as §2
Test [14] can be described thus: Transcriptional activation in CV-1 cells expressing Retinoic acid receptor RAR gamma. The format is functional, cell-based. Conditions: Homo sapiens. In outline:
as §3

Test [15] deals with CC-1. The test can be described thus: Percent of growth inhibition of Cell line CC-1(Cervix) by the compound. The format is functional, Homo sapiens. In short, it runs like this:
as §1

In the case of `C/C(=C/c1ccc(C(=O)O)cc1)c1ccc2c(c1)C(C)(C)CCC2(C)C`, the Inhibition in the test with SK-OV-3 stood at 20%; in the test on Caov-3 cell line, 15%; with SW 954, 30%; with SW 962, 20%.

As for `CCOC(=O)c1ccc(OC(=O)c2ccc3c(c2)C(C)(C)CCN3C(C)C)cc1`, the Inhibition in the test on SK-OV-3 stood at 2%; in the test with Caov-3 cell line, 13%; in the test on CC-1 [2] it was 15%; in the test with SCC-38, 25%; in the test on SiHa, 25%; in the test with SCC-2, 24%. The Inhibition was found to be 49% with SW 954 and 25% in the test with SW 962. Also, the Efficacy in test [1] was 47%; in test [3], 0%; in test [4], 59%; in test [9], 71%; in [10], 45%; in test [13], 62%. Also, the EC50 in [5] worked out at 12 nM; in [6], 41 nM; in test [7], 47 nM; in [8], 217 nM; in test [11], 27 nM. Further, in test [12], the Induction stood at 49.

With `CCOC(=O)c1ccc(OC(=O)c2cc3c(cc2C)N(C)CCC3(C)C)cc1`, the Inhibition in the test with SK-OV-3 stood at 0%; with Caov-3 cell line it was 10%; in the test with CC-1 [2] it was 20%; in the test with SCC-38, 20%; in the test on SiHa, 26%; in the test with SCC-2 it was 20%. Further, the Inhibition with SW 954 stood at 77%; in the test on SW 962, 80%. In addition, the Efficacy is 52% in [1]; 103% in test [3]; 64% in [4]; 63% in [9]; 55% in test [10]; 53% in [13]. The concentration for a half-maximal effect (EC50) in test [5] turned out to be 102 nM; in [6], 92 nM; in [7] it was 70 nM; in test [14], 6 nM; in test [8] it was 796 nM; in test [11] it was 49 nM. Also, the Induction in test [12] worked out at 49.

For the compound `CCOC(=O)c1ccc(OC(=O)c2ccc3c(c2)C(C)(C)CCN3C)cc1`, the Inhibition was determined as 0% with SK-OV-3; 0% with Caov-3 cell line; 25% with CC-1 [2]; 20% in the test on SCC-38; 40% in the test on SiHa; 20% in the test on SCC-2. The figures for the Inhibition in the test on SW 954 and in the test on SW 962 were 35% and 15%, respectively. Besides, the Efficacy is 52% in [1]; 0% in test [3]; 45% in [4]; 64% in test [9]; 53% in test [10]; 47% in [13]. Moreover, the EC50 in [5] was found to be 601 nM; in [6], 256 nM; in test [7], 33 nM; in test [8], 1130 nM; in test [11] it was 20 nM. The same compound came in with an Induction in test [12] of 37.

Regarding `CC1=C(/C=C/C(C)=C\C=C\C(C)=C\C(=O)O)C(C)(C)CCC1` [ALITRETINOIN], the Inhibition is 27% in the test on SK-OV-3; 25% in the test on Caov-3 cell line; 24% in the test with SCC-38; 25% in the test with SiHa; 15% in the test on CC-1 [15]; 25% with SCC-2. Besides, the Inhibition is given as 35% with SW 954 and 30% with SW 962.
